Measured values as given in the M2OR odorant receptor database.

How the values were obtained:
Details in all cases: stereoisomer not certain
O10Q1 Q10R E12D = tested on: O10Q1 Q10R E12D
Outline: (§1)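 Whether a receptor–molecule pair is responsive (active) rests on the original authors' judgment that its measured signal was statistically different from baseline. Pairs without that judgment are non-responsive (inactive). Sources used varied assay methods, commonly transient luciferase assays in mammalian cell lines.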

O10R2 I170L = tested on: O10R2 I170L
Outline: as §1

O10T2 I137M = tested on: O10T2 I137M
Outline: as §1

O10V1 Q123R = tested on: O10V1 Q123R
Outline: as §1

O10X1 N4T R181S = tested on: O10X1 N4T R181S
Outline: as §1

O11G2 F3I I99N V116I = tested on: O11G2 F3I I99N V116I
Outline: as §1

O11H1 M240V = tested on: O11H1 M240V
Outline: as §1

O11H6 I107T = tested on: O11H6 I107T
Outline: as §1

O11HC C156Y V240M = tested on: O11HC C156Y V240M
Outline: as §1

O12D2 S104F = tested on: O12D2 S104F
Outline: as §1

Measured: odorant receptor agonist call;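 note: active if original authors judged signal statistically different from baseline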

Sequence of O10V1 Q123R (as listed by the source, stated change not applied): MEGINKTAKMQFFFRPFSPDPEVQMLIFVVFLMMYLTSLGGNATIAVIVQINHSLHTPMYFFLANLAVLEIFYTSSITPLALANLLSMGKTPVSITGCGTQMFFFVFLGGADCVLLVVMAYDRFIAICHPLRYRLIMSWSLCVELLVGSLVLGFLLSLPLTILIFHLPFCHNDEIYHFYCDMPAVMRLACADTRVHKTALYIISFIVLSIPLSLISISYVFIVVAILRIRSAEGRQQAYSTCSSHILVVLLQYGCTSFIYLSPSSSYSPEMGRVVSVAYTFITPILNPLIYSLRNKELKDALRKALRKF
Sequence of O11H6 I107T (as listed by the source, stated change not applied): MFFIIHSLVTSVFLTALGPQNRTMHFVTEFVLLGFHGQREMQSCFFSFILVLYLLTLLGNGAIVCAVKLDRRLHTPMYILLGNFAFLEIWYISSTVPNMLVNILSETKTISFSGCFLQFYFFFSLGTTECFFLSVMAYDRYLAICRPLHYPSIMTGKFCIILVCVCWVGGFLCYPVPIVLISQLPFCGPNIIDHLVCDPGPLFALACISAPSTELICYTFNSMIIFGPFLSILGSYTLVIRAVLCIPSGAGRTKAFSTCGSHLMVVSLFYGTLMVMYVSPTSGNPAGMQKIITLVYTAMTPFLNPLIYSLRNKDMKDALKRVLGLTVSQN
Sequence of O11H1 M240V (as listed by the source, stated change not applied): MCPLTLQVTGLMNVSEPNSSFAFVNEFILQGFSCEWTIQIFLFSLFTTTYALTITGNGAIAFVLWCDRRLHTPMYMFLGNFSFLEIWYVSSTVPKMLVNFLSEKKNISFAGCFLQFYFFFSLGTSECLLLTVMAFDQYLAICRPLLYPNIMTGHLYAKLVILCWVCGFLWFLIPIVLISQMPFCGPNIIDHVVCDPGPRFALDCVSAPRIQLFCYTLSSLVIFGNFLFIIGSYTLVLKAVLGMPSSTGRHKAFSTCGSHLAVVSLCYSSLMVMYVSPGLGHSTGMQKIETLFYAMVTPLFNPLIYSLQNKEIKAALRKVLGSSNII
Sequence of O10R2 I170L (as listed by the source, stated change not applied): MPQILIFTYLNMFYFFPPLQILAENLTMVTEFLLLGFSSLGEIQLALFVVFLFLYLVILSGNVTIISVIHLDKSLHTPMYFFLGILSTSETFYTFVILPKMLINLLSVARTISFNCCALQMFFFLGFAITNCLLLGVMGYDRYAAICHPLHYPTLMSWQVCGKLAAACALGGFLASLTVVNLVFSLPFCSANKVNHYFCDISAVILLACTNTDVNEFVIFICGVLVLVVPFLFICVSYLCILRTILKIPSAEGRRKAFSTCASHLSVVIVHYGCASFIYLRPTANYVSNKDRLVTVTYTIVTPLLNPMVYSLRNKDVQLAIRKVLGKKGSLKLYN
Sequence of O10T2 I137M (as listed by the source, stated change not applied): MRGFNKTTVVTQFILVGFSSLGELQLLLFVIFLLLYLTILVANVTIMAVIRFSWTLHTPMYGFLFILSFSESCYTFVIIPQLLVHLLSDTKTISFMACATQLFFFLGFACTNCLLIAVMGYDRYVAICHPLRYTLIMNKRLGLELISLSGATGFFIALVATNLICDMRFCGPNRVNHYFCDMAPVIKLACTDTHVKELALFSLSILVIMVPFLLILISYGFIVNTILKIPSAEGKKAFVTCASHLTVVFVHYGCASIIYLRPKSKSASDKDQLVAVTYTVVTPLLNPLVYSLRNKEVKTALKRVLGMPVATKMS
Sequence of O12D2 S104F (as listed by the source, stated change not applied): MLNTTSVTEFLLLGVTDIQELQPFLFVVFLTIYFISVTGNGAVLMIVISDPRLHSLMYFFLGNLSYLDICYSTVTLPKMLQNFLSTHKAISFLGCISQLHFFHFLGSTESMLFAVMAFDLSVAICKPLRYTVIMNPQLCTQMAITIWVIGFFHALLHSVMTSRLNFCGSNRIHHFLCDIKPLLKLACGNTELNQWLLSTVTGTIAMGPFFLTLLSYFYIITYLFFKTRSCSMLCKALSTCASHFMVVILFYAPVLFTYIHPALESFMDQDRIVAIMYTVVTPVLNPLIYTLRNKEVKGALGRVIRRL

C=CCOC(=O)Cc1ccccc1
inactive: all assays above
